Laboratory results as given in PubChem BioAssay.
Inconclusive results are not listed.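 The calls were made as follows, unless noted: active = growth inhibition above 25% in both replicates, a cutoff set 3 SD above the mean; inconclusive = above 25% in only one replicate; inactive = the rest.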

Tests used:
[1] = OD615 S. cerevisiae growth inhibition, permissive medium, pilot counter-assay, permissive growth control for S. cerevisiae lifespan shortening project (AID 705); settings: OD615, 24 h, at 10 µM, stronger effect = higher value
In short: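 Test system: Saccharomyces cerevisiae strain carrying genetically modified DeaD replicative-lifespan system; buffer or medium: SC raffinose/galactose permissive medium; dosing: one dose 10 µM, DMSO 0.25% final; times: 24 h exposure, 30 °C; measured by: OD at 615 nm; read-out basis: growth inhibition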

[2] = Restrictive medium S. cerevisiae growth inhibition, OD615, pilot screen of yeast lifespan reduction project, restrictive growth control (AID 706;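 active = growth inhibition above a set limit, 3 SD over mean compound inhibition, in both replicates, cut at about 43% in these data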;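 also: modified DeaD lifespan yeast strain shifted to restrictive glucose medium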); settings: OD615, 48 h, at 10 µM, stronger effect = higher value
In short: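 material = engineered S. cerevisiae DeaD strain | buffer or medium = glucose-based CSMM-D restrictive medium | dosing = one concentration, 10 µM final, 0.25% DMSO | schedule = 4 h pre-growth plus 48 h compound exposure, 30 °C | detection = OD615 absorbance reading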

[3] = viability gain of MRP-1-high H69AR cells under doxorubicin, pilot screen, MRP-1 activator project, CellTiter-Glo, duplicate (AID 807;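 active = viability increase at or above a cutoff of the median across tested compounds plus 3 SD, cut at about 8.5% in these data, passing the limit was not always enough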;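 also: compound pretreatment 18-22 h then 72 h combined with doxorubicin; 0% = doxorubicin alone and 100% = vehicle without doxorubicin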); settings: H69AR viability with doxorubicin, CellTiter-Glo luminescence; at 10 µM; stronger effect = higher value
[4] = growth suppression of beta-catenin knockout HCT116, pilot screen, human colon tumor cells (AID 823;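 active = cell viability at or below a set limit in both duplicate runs, the limit being the all-compound median minus 4 SD, cut at about 23% in these data, passing the limit was not always enough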;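 also: 0% = wells killed by 20 µM Hyamine and 100% = untreated DMSO cell wells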); settings: CellTiter-Glo, 60 h, at 10 µM, stronger effect = lower value
[5] = growth suppression of PTEN-deleted HCT116, pilot screen, cell-based, HCT116 clonal line, CellTiter-Glo (AID 824;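 active = viability at or below 27.92% in each of two runs, the all-compound median minus 4 SD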;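 also: 0% = 20 µM Hyamine control and 100% = vehicle cell control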); settings: 60 h, at 10 µM, stronger effect = lower value
[6] = inhibitors of the yeast RAM network, pilot screen, dse1pr::URA3 reporter, 5-FOA selection (AID 869;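 active = inhibition over a set limit, the all-compound mean plus 3 SD, in both replicate runs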;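 also: 0% = DMSO wells with no growth and 100% = 10 µM 1-NA-PP1 with full growth; RAM network block rescues cells from 5-FOA so hits raise OD615 growth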); settings: S. cerevisiae dse1pr::URA3 5-FOA growth, OD615, 2 d; at 10 µM; stronger effect = higher value; strain carries analog-sensitive mutant Cbk1 kinase
[7] = RAM signaling pathway blockade in yeast – S. cerevisiae, Pdr1DBD-CYC8 efflux-inhibited sensitized strain, primary screen (AID 1298;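 active = RAM network inhibition above 8.4% in each of two replicates, 3 SD over the compound average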;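 also: 0% = DMSO untreated cells without growth and 100% = 10 µM 1-NA-PP1 full growth; higher means more yeast growth rescued from 5-FOA killing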); settings: S. cerevisiae cbk1-as DSE1-URA3 strain, 5-FOA growth OD615, 2 d; at 50 µM; stronger effect = higher value

COc1ccc(OC)c2c1sc(=NC(=O)CN1C(=O)CCC1=O)n2C
inactive: growth inhibition [1] -3.75% | growth inhibition [2] 5.91% | viability increase [3] -1.92% | viability [4] 92.7% | viability [5] 87.4% | inhibition [6] 1.16% | RAM network inhibition [7] 2.41%

O=C(NCCN1CCOCC1)NC1(C(F)(F)F)Oc2ccccc2O1
inactive: growth inhibition [1] -11% | growth inhibition [2] 4.58% | viability increase [3] -4.99% | viability [4] 76.3% | viability [5] 84.5% | inhibition [6] 0.645% | RAM network inhibition [7] 0.82%

CCC(C)NC(=O)c1ccc(NC(=O)C2CCCO2)cc1 (stereo unspecified)
inactive: growth inhibition [1] -6.02% | growth inhibition [2] -6.03% | viability increase [3] 3.38% | viability [4] 100% | viability [5] 100% | inhibition [6] 4.56% | RAM network inhibition [7] 1.78%

Cn1c(NC(=O)Cc2cccs2)cc(=O)n(C)c1=O
inactive: growth inhibition [1] 5.64% | growth inhibition [2] 5.55% | viability increase [3] -0.45% | viability [4] 105% | viability [5] 101% | inhibition [6] 1.26% | RAM network inhibition [7] -2.37%

Cc1ccc(NC(=O)c2ccco2)cc1C
inactive: growth inhibition [1] 4.04% | growth inhibition [2] 0.435% | viability increase [3] -3.07% | viability [4] 95.5% | viability [5] 90.5% | inhibition [6] 0.665% | RAM network inhibition [7] 0.93%

Cc1c(C(=O)NCc2ccc3c(c2)OCO3)oc2ccccc12
inactive: growth inhibition [1] 1.35% | growth inhibition [2] 16% | viability increase [3] -0.04% | viability [4] 108% | viability [5] 98.9% | inhibition [6] -0.54% | RAM network inhibition [7] 5.64%

COC(=O)c1cc(NC2c3ccccc3C(=O)N2c2cccnc2)cc(C(=O)OC)c1 (stereo unspecified)
inactive: growth inhibition [1] -10.2% | growth inhibition [2] 0.875% | viability increase [3] -4.6% | viability [4] 90.6% | viability [5] 91.4% | inhibition [6] 1.27% | RAM network inhibition [7] 6.35%

Cc1ccc(-c2ccc(CCC(=O)O)n2C(C)C)cc1
inactive: growth inhibition [1] 3.3% | growth inhibition [2] -1.55% | viability increase [3] -1.75% | viability [4] 94.7% | viability [5] 101% | inhibition [6] 2.1% | RAM network inhibition [7] 4.37%

Cn1c(CNC(=O)c2ccc(F)cc2)nc2ccccc21
inactive: growth inhibition [1] -0.44% | growth inhibition [2] -5.71% | viability increase [3] -2.48% | viability [4] 99.5% | viability [5] 102% | inhibition [6] 0.325% | RAM network inhibition [7] 3.67%

Cc1cc(=O)[nH]c(Cc2ccc(OC(C)C)cc2)n1
inactive: growth inhibition [1] -6.43% | growth inhibition [2] -15.4% | viability increase [3] -1.17% | viability [4] 98.4% | viability [5] 93.2% | inhibition [6] 1.98% | RAM network inhibition [7] 5.82%

Cc1ccc(-c2cc(C(F)(F)F)n3ncc(C(=O)NCc4ccco4)c3n2)cc1
inactive: growth inhibition [1] -5.88% | growth inhibition [2] -12.6% | viability increase [3] -5.85% | viability [4] 74% | viability [5] 75.4% | inhibition [6] 2.67% | RAM network inhibition [7] 3.41%

Cn1c(=O)c2c(SCC(=O)c3ccccc3)nc(C3CC3)nc2n(C)c1=O
inactive: growth inhibition [1] 13.4% | growth inhibition [2] 7.46% | viability increase [3] -2.05% | viability [4] 76.8% | viability [5] 77.8% | inhibition [6] 1.17% | RAM network inhibition [7] -1.03%

CCOC(=O)C1CCN(C(=O)C2c3ccccc3C(=O)N(C)C2c2ccc(OC)cc2)CC1 (stereo unspecified)
inactive: growth inhibition [1] -7.75% | growth inhibition [2] -16.1% | viability increase [3] -4.5% | viability [4] 76.3% | viability [5] 85.8% | inhibition [6] 2.1% | RAM network inhibition [7] 1.79%

Cc1cccc(N2CCN(C(=O)C3CCCN(S(=O)(=O)c4cccc5cccnc45)C3)CC2)c1C (stereo unspecified)
inactive: growth inhibition [1] -6.73% | growth inhibition [2] 12.1% | viability increase [3] -4.58% | viability [4] 30.5% | viability [5] 35.8% | inhibition [6] 1.32% | RAM network inhibition [7] 1%

Cc1ccc(CCN2CC(C(=O)NCc3cccnc3)CC2=O)cc1 (stereo unspecified)
inactive: growth inhibition [1] 6% | growth inhibition [2] 5.13% | viability increase [3] -0.64% | viability [4] 104% | viability [5] 94.5% | inhibition [6] 2.59% | RAM network inhibition [7] -0.99%

Cc1ccc(NC(=O)c2cnc3scc(C)n3c2=O)c(C)c1
inactive: growth inhibition [1] -4.27% | growth inhibition [2] -12.6% | viability increase [3] -3.97% | viability [4] 106% | viability [5] 96.5% | inhibition [6] -0.14% | RAM network inhibition [7] 1.14%

COc1ccc(C2NC(=O)c3n[nH]c(C)c32)c(OC)c1 (stereo unspecified)
inactive: growth inhibition [1] -1.65% | growth inhibition [2] 7.6% | viability increase [3] -0.95% | viability [4] 102% | viability [5] 103% | inhibition [6] 2.85% | RAM network inhibition [7] 3.42%

CCOC(=O)CNC(=O)CSc1nc2sc(C)c(C)c2c(=O)n1C
inactive: growth inhibition [1] -0.13% | growth inhibition [2] 34.3% | viability increase [3] -3.44% | viability [4] 98.4% | viability [5] 97.6% | inhibition [6] 3.61% | RAM network inhibition [7] 5.94%
